From PubChem
The full list was thinned out, with hits kept by preference.
Hep lipid drop = inhibitors of hepatocyte lipid droplet formation, primary screen, imaging, high-throughput imaging, BODIPY stain; AML12 mouse hepatocytes, oleate lipid droplets; inhibition, % at 6.5 µM; 0.4% of 240,000 active; AID 1656, 2009;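 active means lipid droplet intensity inhibited by at least 50%, with more than 500 cells counted; inconclusive means wells with under 300 cells, treated as cytotoxic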
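Technique: fluorescence imaging, 20x objective, two fields per well / Assay system: AML12 hepatocytes (mouse) / Measure: % inhibition of lipid droplet signal / Doses: 6.5 µM single-point dosing / Incubation: overnight exposure / Reagent: 100 µM oleic acid challenge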
T cruzi inh = inhibitors of intracellular T. cruzi growth, primary screen, luminescence, NIH3T3 host cells | T. cruzi beta-gal in NIH3T3, 90 h | inhibition, % (concentration not given with the values) | 1.4% of 300,000 active | AID 1885, 2009;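 active means mean inhibition across valid replicates above about 55%, limit read from the data; inconclusive means mean below that limit but half or more replicates reach it; inactive means mean below it, under half of replicates reach it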;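 further: signal also drops with host cell toxicity which is not excluded here; 0% = plate median of DMSO wells and 100% = zero luminescence signal; higher percent means less beta-gal luminescence so fewer parasites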
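assay system = mouse NIH/3T3 fibroblasts infected with β-gal-expressing T. cruzi Tulahuen C4 | input = 5,000 NIH/3T3 host cells per well | buffer or medium = DMEM plus 2% FBS | timing = 3 h host attachment, then at least 90 h co-culture | measured by = GalScreen luminescence, 60 min | evaluation = luminescence reflecting intracellular parasite burden, expressed as percent inhibition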
DTT redox prof = compounds producing H2O2 with reducing agent – biochemical, NIH compound library profiling, artefact control for MLSCN library redox annotation, primary screen | 0.03% of 200,000 active | DTT-dependent redox cycling H2O2, phenol red/HRP absorbance; 100% = 100 µM peroxide control, 0% = buffer | activation, % at 10 µM;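 active means activation of at least 50% relative to the plate's high and low controls in the primary single-dose screen; inactive means activation below 50%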;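 further: compound incubated with DTT at 0.8 mM final as the reducing agent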
MPTP block = mitochondrial permeability transition pore inhibitors, primary screen, biochemical, isolated mouse mitochondria, absorbance; Ca2+ swelling absorbance, 30 min; 1.4% of 360,000 active; inhibition, % at 10 µM;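 active means inhibition of 50% or more, scaled per plate between neutral and stimulator controls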;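 further: 0% = DMSO wells given calcium and 100% = 1 mM EGTA wells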
L major viab = Leishmania major promastigote growth inhibition, primary screen; Leishmania major promastigotes, resazurin fluorescence viability; inhibition, % at 10 µM; 9% of 200,000 active; AID 1063, 2008; in the data active means inhibition above about 50%;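 further: promastigotes grown with compound for 44 hours at 28 °C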
Starred values were filed as active, the others as inactive; ? = inconclusive; . = no result given.

SMILES	Hep lipid drop	T cruzi inh	DTT redox prof	MPTP block	L major viab
O=C(NCCOC(=O)c1ccc(Cl)c(S(=O)(=O)N2CCCCC2)c1)c1ccncc1	.	8	2	0	51*
CCN1CCN(C(=O)c2ccc(CN(c3ccccc3)S(=O)(=O)c3ccccc3)cc2)CC1	-24	-5	0	1	80*
CS(=O)(=O)c1cccc(-c2nnc(NC(=O)c3ccc4ncsc4c3)o2)c1	.	-11	.	0	.
O=C(CCNc1cccc(F)c1)c1cccc([N+](=O)[O-])c1	3	16	0	2	80*
CC1(C)CNC(=O)c2sc(NC(=O)c3ccccc3Cl)nc2C1	-2	-4	-1	0	-5
COC(=O)c1ccccc1C(=O)c1ccc2c(c1)NC(=O)CO2	-2	-11	-2	0	6
Cn1c(=O)c(=O)n(C)c2cc(S(=O)(=O)N3CCCC3C(=O)NCc3cccnc3)ccc21 (stereo unspecified)	-6	0	.	-1	.
CCSc1nc2ccccc2[nH]1	-6	-13	1	0	10
CCCSc1nc(C)c2cc(C)cc(C)c2n1	-9	-1	0	0	-1
CC(C)COCc1ccc(O)c2ncccc12	-2	52	-1	-6	100*
COc1ccc(C2(O)CCN(CC(=O)Nc3nccs3)CC2)c(OC)c1	20	12	0	-1	88*
C/C(=N\N=C1\NC(=O)CC(C(=O)O)S1)c1ccc(F)cc1 (stereo unspecified)	-30	-4	0	0	52*
C/C(=N\NC(=S)Nc1cccc(C)c1)c1ccco1	-4	77*	0	-1	27
O=C(NC1CCN(Cc2ccccc2)CC1)c1cncc(Br)c1	14	16	-1	1	67*
O=C(COc1ccccc1)NC(=S)Nc1cccc([N+](=O)[O-])c1	6	-18	0	16	-7
NS(=O)(=O)c1ccc(NC(=S)Nc2ccc(S(=O)(=O)N3CCCC3)cc2)cc1	-22	1	-1	-1	-5
S=c1[nH]cnc2sc(Nc3ccccc3)nc12	-8	21	.	-3	.
CN1CCc2nc(SCc3ccc(Cl)cc3)c(C#N)c(-c3cccs3)c2C1	.	58*	-6	.	34
Oc1ccc(Nc2ccc3ccccc3c2)cc1	.	.	.	4	.
CCOc1ccc(CSC2=NCCN2)cc1Cl	.	57*	3	0	22
O=C1C2C3C=CC(C3)C2C(=O)N1CC1CCCO1 (stereo unspecified)	0	-11	1	1	-3
CCC(C(=O)Nc1ccc(OC)c(Cl)c1)c1ccccc1 (stereo unspecified)	-25	16	0	2	53*
Fc1ccccc1NC(=S)N1CCN(Cc2ccc3c(c2)OCO3)CC1	-12	-8	-2	-2	12
CS(=O)(=O)N(CC(=O)NC1CC2CCC1C2)c1ccc(Oc2ccccc2)cc1 (stereo unspecified)	0	0	-2	0	36
COCCCNCC1C(Oc2ccc(Cl)cc2)C(=O)N1c1ccccc1C (stereo unspecified)	14	-8	0	0	84*
SMILES	Hep lipid drop	T cruzi inh	DTT redox prof	MPTP block	L major viab
CC(C)COc1ccc(C(=O)Nc2ccc(SC(F)F)cc2)cc1	-17	20	1	7	52*
OC(CSc1ccccc1Cl)CN1CCN(c2ccccc2F)CC1 (stereo unspecified)	26	0	2	1	64*
OC(COc1c(Br)cc(Br)cc1Br)CN1CCOCC1 (stereo unspecified)	.	13	0	0	79*
O=C(NC(=S)Nc1ccc(O)cc1)c1ccccc1Cl	18	-9	0	0	5
CN(CCO)c1cccc2c1S(=O)(=O)N[C@@H](Cc1ccccc1)CO2	.	.	.	0	.
CN(C)S(=O)(=O)c1cccc(NC(=O)CSc2cccc3cccnc23)c1	-23	60*	.	1	.
Oc1ccc(F)c2cccnc12	-3	-9	0	0	8
CN1CCN(CCOCCOc2ccc(Br)cc2Cl)CC1	3	50	.	0	.
Cc1ccccc1N(CC(=O)NCc1ccc2c(c1)OCO2)C(=O)CCC(=O)Nc1ccccn1	.	-1	0	2	61*
O=C(COC(=O)CCc1ccc(S(=O)(=O)N2CCOCC2)cc1)Nc1ccccc1OC(F)F	.	.	.	0	.
COC(=O)Nc1ccc(S(=O)(=O)N2c3ccccc3CCC2C)cc1 (stereo unspecified)	.	-12	0	2	100*
C=CCN1C(=O)c2ccc(C(=O)N(CCOC)c3c(N)n(CCCC)c(=O)[nH]c3=O)cc2C1=O	.	0	.	-2	.
S=C(NCCN1CCOCC1)Nc1ccc(Cl)cc1	1	-17	0	0	2
CN(C)C(CNC(=O)CCCN1C(=O)c2cccc3cccc(c23)C1=O)c1ccccc1 (stereo unspecified)	-25	5	.	0	.
Cc1cccc(Cn2ncc(Cl)c(Cl)c2=O)c1	.	-21	3	0	62*
O=C(c1cccc(C(F)(F)F)c1)N1CCN(CCc2ccccc2)CC1	-13	1	.	1	.
COc1cccc(-c2nnc(NC(=O)C3CCCCC3)o2)c1	.	-5	-1	0	66*
CC(C)Oc1cccc(C(=O)C2CCCN(Cc3cccn3-c3cccnc3)C2)c1 (stereo unspecified)	-15	53	.	14	.
CCCCn1c(O)c(N=Nc2ccccn2)c2ccccc21	3	31	0	3	66*
OC1C2COC(O2)C2OC(c3ccccc3)OC12 (stereo unspecified)	.	.	.	-2	.
CC(=O)Nc1cc(C(=O)NCc2ccco2)ccc1Sc1ccc(C)cc1	-1	-18	0	-2	75*
CC[n+]1c(/C=C2/C=C(C)CC(C)C2)sc2ccccc21 (stereo unspecified)	-3	34	0	6	100*
COc1cc(CNCc2ccccn2)ccc1OCc1ccc(Cl)cc1	12	-19	0	0	96*
Cc1ccc(-n2c3c(c(=O)[nH]c2=O)C(NS(=O)(=O)c2ccc(Cl)cc2)(C(F)(F)F)C(=O)N3)cc1 (stereo unspecified)	-16	-6	0	0	-6
Cc1nnc(SCC(=O)NC23CC4CC(CC(C4)C2)C3)s1	-1	-14	1	-4	0
Cc1c(CN2CCC(CO)(Cc3cccc(C(F)(F)F)c3)CC2)c2ccccc2n1C	-52	56*	0	-2	87*
CC1(C(=O)NC(=S)NNC(=O)c2ccncc2)CCCCC1	-2	-2	0	-1	2
